Data from ChEMBL document CHEMBL3259543 (Bioorg Med Chem Lett, 2014).

Experiments:
Protease [1] = biological target: T1, Protease (Human immunodeficiency virus 1, UniProt Q9YQ12); test: Inhibition of purified HIV-1 protease using [Arg-Glu(EDANS)-Ser-Gin-Asn-Tyr-Ile-Val-Gin-Lys(dabcyl)-Arg) as fluorogenic substrate at 0.4 ng/ml by fluorescence assay
Protease [2] = biological target: T1, Protease; test: Inhibition of purified HIV-1 protease using [Arg-Glu(EDANS)-Ser-Gin-Asn-Tyr-Ile-Val-Gin-Lys(dabcyl)-Arg) as fluorogenic substrate at 10 ng/ml by fluorescence assay
Protease [3] = biological target: T1, Protease; test: Inhibition of purified HIV-1 protease using [Arg-Glu(EDANS)-Ser-Gin-Asn-Tyr-Ile-Val-Gin-Lys(dabcyl)-Arg) as fluorogenic substrate at 0.08 ng/ml by fluorescence assay
Protease [4] = biological target: T1, Protease; test: Inhibition of purified HIV-1 protease using [Arg-Glu(EDANS)-Ser-Gin-Asn-Tyr-Ile-Val-Gin-Lys(dabcyl)-Arg) as fluorogenic substrate at 2 ng/ml by fluorescence assay
Protease [5] = biological target: T1, Protease; test: Inhibition of purified HIV-1 protease using [Arg-Glu(EDANS)-Ser-Gin-Asn-Tyr-Ile-Val-Gin-Lys(dabcyl)-Arg) as fluorogenic substrate by fluorescence assay
Method in brief: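 Wild-type HIV-1 protease, cloned, expressed in Escherichia coli and purified. Inhibitors dissolved in DMSO and diluted. Incubation at 30 °C in 0.1 M sodium acetate, 1 M NaCl, 1 mM DTT, 1 mM EDTA, 3% DMSO, pH 5.0, with the EDANS/dabcyl fluorogenic peptide substrate. Cleavage read by fluorescence in a microplate reader.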

Protease [6] = biological target: T1, Protease; test: Inhibition of purified HIV-1 protease using [Arg-Glu(EDANS)-Ser-Gin-Asn-Tyr-Ile-Val-Gin-Lys(dabcyl)-Arg) as fluorogenic substrate at 50 ng/ml by fluorescence assay
[7] = biological target: Protease (Human immunodeficiency virus 1) (UniProt Q9YQ12); test: Inhibition of purified HIV-1 protease using [Arg-Glu(EDANS)-Ser-Gin-Asn-Tyr-Ile-Val-Gin-Lys(dabcyl)-Arg) as fluorogenic substrate at 10 nM by fluorescence assay
Chain of Protease (Human immunodeficiency virus 1) (Q9YQ12 as listed by the source): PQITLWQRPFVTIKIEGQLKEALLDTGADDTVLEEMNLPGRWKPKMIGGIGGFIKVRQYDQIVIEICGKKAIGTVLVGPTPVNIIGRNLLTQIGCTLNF

T1 sequence (Q9YQ12 whole entry): as the sequence (Q9YQ12 as listed by the source) above

SMILES	Inhibition (Protease [1])	Inhibition (Protease [2])	Inhibition (Protease [3])	Inhibition (Protease [4])	IC50 (Protease [5])	Inhibition (Protease [6])	inhibition [7]
CC(C)CN(C[C@@H](O)[C@H](Cc1ccccc1)NC(=O)O[C@H]1CO[C@H]2[C@@H]1OC[C@H]2O)S(=O)(=O)c1ccc(N)cc1	57.7%	95.4%	33.7%	80.7%	0.43 nM	98.3%	–
CC(C)(C)NC(=O)[C@@H]1CN(Cc2cccnc2)CCN1C[C@@H](O)C[C@@H](Cc1ccccc1)C(=O)N[C@H]1c2ccccc2C[C@H]1O	–	–	–	–	–	–	96.9%
COc1ccc(S(=O)(=O)N(CC(C)C)C[C@@H](O)[C@H](Cc2ccccc2)NC(=O)O[C@H]2CO[C@H]3[C@@H]2OC[C@H]3O)cc1	74.2%	98%	51.4%	99.5%	0.1 nM	97.2%	–
COc1ccc(S(=O)(=O)N(CC(C)C)C[C@@H](O)[C@H](Cc2ccccc2)NC(=O)O[C@H]2CO[C@H]3[C@@H]2OC[C@H]3O[N+](=O)[O-])cc1	62.6%	100%	53.7%	93.1%	0.11 nM	93.1%	–
CO[C@@H]1CO[C@H]2[C@@H]1OC[C@@H]2OC(=O)N[C@@H](Cc1ccccc1)[C@H](O)CN(CC(C)C)S(=O)(=O)c1ccc(N)cc1	59.6%	100%	40.6%	103%	0.36 nM	97%	–
CC(C)CN(C[C@@H](O)[C@H](Cc1ccccc1)NC(=O)O[C@H]1CO[C@H]2[C@@H]1OC[C@H]2O[N+](=O)[O-])S(=O)(=O)c1ccc(N)cc1	75.7%	98.6%	47.2%	94.2%	0.12 nM	94.7%	–
COc1ccc(S(=O)(=O)N(CC(C)C)C[C@@H](O)[C@H](Cc2ccccc2)NC(=O)O[C@H]2CO[C@H]3[C@@H]2OC[C@H]3OC)cc1	83.2%	102%	53.7%	93.5%	0.05 nM	96.2%	–
